Reference: ChEMBL document CHEMBL5331127, “Discovery of ARD-2051 as a Potent and Orally Efficacious Proteolysis Targeting Chimera (PROTAC) Degrader of Androgen Receptor for the Treatment of Advanced Prostate Cancer” (J Med Chem, 2023)
pIC50: −log10 of the molar value. Activity calls are given as the source filed them. The calls are words filed in the database; no cut-off is given here.

What was measured:
[1] = Half life in Beagle dog at 3 mg/kg, po measured up to 24 hrs by LC-MS/MS analysis; assay type: ADME, organism-based, Canis lupus familiaris; conditions: in vivo
Summary of the method: (§1)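 Male Beagle dogs dosed orally at 3 mg/kg in 90% PEG400 + 10% Cremophor.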

[2] = Plasma protein binding in mouse at 1 uM after 5 hrs by equilibrium dialysis based LC-MS/MS analysis; assay type: ADME, cell-free
Summary of the method: (§2)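 Equilibrium dialysis of pooled plasma of each species spiked at 1 μM against 0.1 M sodium phosphate, pH 7.4. 5 h at 37 °C with shaking at 60 rpm. Both sides matrix-matched, ACN/IS quench, LC/MS. % bound = 100 − (buffer/plasma peak-area ratio × 100); recovery also calculated. Warfarin as reference.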

VCaP = assay: Induction of androgen receptor degradation in human VCaP cells at 100 nM pretreated with MG132 for 2 hrs followed by compound addition and 3 hrs by Western blot analysis; assay type: functional, cell-based; conditions: time 5.0 hrs
Summary of the method: (§3)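 LNCaP or VCaP cells pretreated 2 h with DMSO, ARi-12 (10 μM), thalidomide (10 μM), MG-132 (3 μM) or MLN4924 (0.5 μM), then given degrader at 100 nM for 3 h. AR measured by Western blot with GAPDH as loading control.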

[3] = Volume of distribution at steady state in Beagle dog at 1 mg/kg, iv measured upto 24 hrs by LC-MS/MS analysis; assay type: ADME, organism-based, Canis lupus familiaris; conditions: in vivo
Summary of the method: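 Male Beagle dogs. IV 1 mg/kg in 10% PEG400 + 90% PBS (pH 8.0); PO 3 mg/kg in 90% PEG400 + 10% Cremophor. Plasma PK to 24 h; F from IV and PO exposure.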

[4] = Half life in ICR mouse at 2 mg/kg, iv measured upto 24 hrs by LC-MS/MS analysis; assay type: ADME, organism-based; conditions: in vivo
Summary of the method: (§4)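 Male ICR mice (2 mg/kg), male SD rats (1 mg/kg) or male Beagle dogs (1 mg/kg) given a single intravenous dose in 10% PEG400 + 90% PBS adjusted to pH 8.0 with NaOH.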

LNCaP = assay: Induction of androgen receptor degradation in human LNCaP cells at 100 nM pretreated with MG132 for 2 hrs followed by compound addition and 3 hrs by Western blot analysis; assay type: functional, cell-based; conditions: time 5.0 hrs; summary of the method: as §3
Cytochrome P450 2C8 = target: T1, Cytochrome P450 2C8 (Homo sapiens, UniProt P10632); assay: Inhibition of CYP2C8 in human liver microsomes preincubated for 5 mins followed by NADPH addition and measured after 20 mins by LC/MS analysis; assay type: ADME, Microsome
T1 sequence (P10632 whole entry): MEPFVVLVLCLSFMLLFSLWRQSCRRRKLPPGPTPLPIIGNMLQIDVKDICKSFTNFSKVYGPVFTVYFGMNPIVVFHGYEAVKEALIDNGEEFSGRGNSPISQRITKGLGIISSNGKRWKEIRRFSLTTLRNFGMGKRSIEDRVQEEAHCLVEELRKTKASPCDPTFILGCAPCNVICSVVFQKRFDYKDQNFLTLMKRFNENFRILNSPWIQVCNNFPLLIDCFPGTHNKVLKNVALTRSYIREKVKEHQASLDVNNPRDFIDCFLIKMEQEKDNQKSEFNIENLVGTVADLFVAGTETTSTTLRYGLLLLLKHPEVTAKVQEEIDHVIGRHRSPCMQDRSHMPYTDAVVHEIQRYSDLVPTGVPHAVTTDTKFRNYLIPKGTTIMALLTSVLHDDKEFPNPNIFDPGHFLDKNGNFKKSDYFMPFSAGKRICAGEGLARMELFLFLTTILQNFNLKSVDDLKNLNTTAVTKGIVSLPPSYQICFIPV

[5] = AUC(0 to t) in Beagle dog at 3 mg/kg, po measured up to 24 hrs by LC-MS/MS analysis; assay type: ADME, organism-based, Canis lupus familiaris; parameters: time < 24 hrs, dose 3 mg/kg, route po; conditions: in vivo; summary of the method: as §1
[6] = target: T2, Androgen receptor (Homo sapiens) (UniProt P10275); assay: Induction of androgen receptor degradation in human VCaP cells at 0.01 uM after 24 hrs by Western blotting analysis relative to control; assay type: cell-based
T2 sequence (whole entry): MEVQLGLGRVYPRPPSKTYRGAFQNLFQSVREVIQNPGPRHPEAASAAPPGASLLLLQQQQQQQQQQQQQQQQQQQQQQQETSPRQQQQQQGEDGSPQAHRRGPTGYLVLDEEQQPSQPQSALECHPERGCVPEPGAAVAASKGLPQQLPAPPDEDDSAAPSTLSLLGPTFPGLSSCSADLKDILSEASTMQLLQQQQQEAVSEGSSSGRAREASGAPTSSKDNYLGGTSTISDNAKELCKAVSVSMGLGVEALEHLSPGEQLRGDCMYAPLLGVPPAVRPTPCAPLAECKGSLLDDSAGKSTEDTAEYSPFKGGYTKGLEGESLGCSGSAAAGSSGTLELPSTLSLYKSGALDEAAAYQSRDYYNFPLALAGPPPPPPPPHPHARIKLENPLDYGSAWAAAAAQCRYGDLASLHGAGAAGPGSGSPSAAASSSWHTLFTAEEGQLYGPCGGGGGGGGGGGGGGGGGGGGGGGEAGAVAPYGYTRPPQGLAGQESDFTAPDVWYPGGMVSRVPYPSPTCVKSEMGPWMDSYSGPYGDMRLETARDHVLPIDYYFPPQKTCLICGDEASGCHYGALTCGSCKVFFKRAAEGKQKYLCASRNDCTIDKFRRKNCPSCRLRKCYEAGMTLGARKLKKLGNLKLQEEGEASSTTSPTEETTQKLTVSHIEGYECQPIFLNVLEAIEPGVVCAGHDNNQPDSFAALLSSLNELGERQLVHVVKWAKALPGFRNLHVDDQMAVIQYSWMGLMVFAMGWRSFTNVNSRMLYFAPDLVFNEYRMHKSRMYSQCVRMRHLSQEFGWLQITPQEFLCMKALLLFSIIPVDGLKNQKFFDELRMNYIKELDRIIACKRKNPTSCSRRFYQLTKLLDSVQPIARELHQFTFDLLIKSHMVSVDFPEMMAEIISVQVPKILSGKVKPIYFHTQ
Summary of the method: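 VCaP cells treated for 24 h at 10, 100 or 1000 nM. AR protein measured by Western blotting.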

[7] = Metabolic stability in dog liver microsomes assessed as half life at 1 uM measured upto 45 mins in presence of NADPH by LC-MS/MS analysis; assay type: ADME, Canis lupus familiaris, Microsome; conditions: 0.75 h
Summary of the method: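 Pooled liver microsomes from each species: 1 μM compound with 0.5 mg/mL microsomes and 1.7 mM NADPH in 0.1 M K-phosphate, pH 7.4, 5 mM MgCl2, 37 °C. Sampled at 0, 5, 10, 15, 30 and 45 min with cold ACN quench. No-NADPH incubation as negative control; ketanserin as positive control. LC-MS/MS; half-life from ln(remaining) versus time.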

[8] = Clearance in ICR mouse at 2 mg/kg, iv measured upto 24 hrs by LC-MS/MS analysis; assay type: ADME, organism-based; conditions: in vivo; summary of the method: as §4
Cytochrome P450 3A4 = Cytochrome P450 3A4 (Homo sapiens, UniProt P08684); assay: Inhibition of CYP3A4 in human liver microsomes using […] as substrate preincubated for 5 mins followed by NADPH addition and measured after 5 mins by LC/MS analysis; assay type: ADME, Microsome
[9] = Plasma protein binding in dog at 1 uM after 5 hrs by equilibrium dialysis based LC-MS/MS analysis; assay type: ADME, cell-free, Canis lupus familiaris; summary of the method: as §2
[10] = Metabolic stability in monkey hepatocytes assessed as half life at 1 uM measured upto 120 mins in presence of NADPH by LC-MS/MS analysis; assay type: ADME, cell-based, Macaca mulatta, Hepatocyte; conditions: rhesus monkey, 2 h

Sequence of Cytochrome P450 3A4 (P08684 whole entry): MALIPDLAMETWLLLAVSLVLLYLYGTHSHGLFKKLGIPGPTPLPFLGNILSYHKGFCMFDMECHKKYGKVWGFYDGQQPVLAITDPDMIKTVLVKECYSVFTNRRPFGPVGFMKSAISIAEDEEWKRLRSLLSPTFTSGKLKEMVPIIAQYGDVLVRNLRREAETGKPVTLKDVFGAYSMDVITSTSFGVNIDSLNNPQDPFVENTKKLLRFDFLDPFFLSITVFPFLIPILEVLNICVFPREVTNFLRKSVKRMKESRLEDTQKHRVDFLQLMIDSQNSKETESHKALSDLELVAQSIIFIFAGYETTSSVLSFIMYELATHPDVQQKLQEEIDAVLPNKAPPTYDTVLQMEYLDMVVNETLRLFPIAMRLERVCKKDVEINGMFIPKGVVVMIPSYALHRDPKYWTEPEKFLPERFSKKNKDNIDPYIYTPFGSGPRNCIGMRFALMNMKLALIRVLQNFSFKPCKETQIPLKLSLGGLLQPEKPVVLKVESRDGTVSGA

C[C@H]1CC2(CCN(c3ccc(C(=O)N4CCN(C5CN(c6ccc7c(c6)C(=O)N(C6CCC(=O)NC6=O)C7=O)C5)CC4)cc3)CC2)CN1c1ccc(C#N)c(Cl)c1 (some centres undefined)
t1/2 [1]: 3.4 h
PPB [2]: 99.2%
Activity (VCaP): inactive
Vdss [3]: 2.8 L/kg
t1/2 [4]: 5 h
Activity (LNCaP): inactive
pIC50 (Cytochrome P450 2C8): < 5.00
AUCt [5]: 4460 ng·h/mL
Activity [6]: > 95%
t1/2 [7]: > 1 h
clearance [8]: 3.7 mL/min/kg
pIC50 (Cytochrome P450 3A4): < 5.00
PPB [9]: 99.3%
t1/2 [10]: > 2 h
